An excerpt weighted towards active compounds, which were near 2.5% of everything screened.
S100A4 inh HTS: inhibitors of human S100A4 binding to myosin IIA peptide; inhibition, % at 10.7 µM; P26447; S100A4/TAMRA-MyoIIA peptide fluorescence polarization; 360,000 tested, 0.14% active; AID 652163;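 active = mean inhibition of at least 70% across replicates, with every replicate also reaching that level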
Target sequence (P26447 whole entry, looked up): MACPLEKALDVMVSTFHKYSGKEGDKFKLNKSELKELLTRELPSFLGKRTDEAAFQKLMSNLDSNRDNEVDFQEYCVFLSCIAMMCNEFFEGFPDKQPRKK
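Compound dosing: one dose per compound; test system: human S100A4 monomer with TAMRA-labelled myosin IIA peptide; probe or stimulus: TAMRA-labelled myosin IIA heavy-chain peptide probe, 5 nM; medium: HEPES buffer with Ca2+, pH 7.2; schedule: 5 min incubation before reading; benchmarks: neutral control DMSO, positive control TFP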
E-sel inducer: E-selectin induction on HUVECs; HUVEC E-selectin immunofluorescence imaging; normalized: neutral wells 0, TNF-alpha wells 100; activation, % at 7.58 µM; 260,000 tested, 0.37% active;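 active = mean E-selectin-positive cell signal at least 10% of the positive control, reached in at least 60% of replicates, without over 20% cell loss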
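Read-out basis: % PE-positive cells; Test system: HUVEC primary endothelial cells; Technique: immunofluorescence imaging; Dosing: single-point compound dose.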
SIRT5 inh: sirtuin-5 (human) deacylase inhibition; Q9NXA8; 330,000 tested, 1.1% active; AID 652115; inhibition, % at 15 µM; Purified SirT5, succinyl-peptide AMC, trypsin-coupled fluorescence; in the data active = inhibition above about 15%
Target sequence (Q9NXA8 whole entry, looked up): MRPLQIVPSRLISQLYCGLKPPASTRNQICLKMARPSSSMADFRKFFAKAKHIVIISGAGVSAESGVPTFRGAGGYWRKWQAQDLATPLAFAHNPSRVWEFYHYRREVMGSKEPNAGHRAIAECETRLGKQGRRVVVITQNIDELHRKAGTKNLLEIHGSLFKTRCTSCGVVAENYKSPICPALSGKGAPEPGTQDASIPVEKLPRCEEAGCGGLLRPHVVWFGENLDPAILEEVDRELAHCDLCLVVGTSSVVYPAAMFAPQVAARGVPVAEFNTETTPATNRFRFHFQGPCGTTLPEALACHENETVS
FGF22 binding: shifts melting point of recombinant human FGF22 | AID 651658 | activity (Tm shift, normalised), % at 9.99 µM | 340,000 tested, 1.5% active | recombinant FGF22 thermal shift, SYPRO orange fluorescence; percent of sucrose octasulfate shift, DMSO zero | Q9HCT0;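 active = mean Tm shift, scaled 0 neutral to 100 positive control, at about 1.3% or above, every replicate too, limit read from the data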
Target sequence (Q9HCT0 whole entry, looked up): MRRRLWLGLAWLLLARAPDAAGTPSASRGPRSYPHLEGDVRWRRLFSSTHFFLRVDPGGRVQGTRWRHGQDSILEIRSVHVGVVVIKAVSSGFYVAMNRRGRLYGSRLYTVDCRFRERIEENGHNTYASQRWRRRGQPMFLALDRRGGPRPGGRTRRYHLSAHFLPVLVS
miR122 inh: miR-122 inhibition in Huh7 cells; activation (reporter increase), % at 12.5 µM; 340,000 tested, 0.3% active; Huh7 miR-122 Renilla luciferase sensor, 48 h; neutral wells = 0, positive control = 100;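 active = mean replicate activation score at least 90 and every replicate individually at or above 90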;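 also: higher luciferase means less miR-122 activity so hits act as miR-122 inhibitors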
The depositor's hits bear a star; . = not tested or not shown; ! = not active in a repeat; [ ] = dose if it differs, or a comment.

SMILES | S100A4 inh HTS | E-sel inducer | SIRT5 inh | FGF22 binding | miR122 inh
CCCNC(=O)Nc1ccc2c(c1)OC[C@@H](C)N(CCC)C[C@H](C)[C@H](OC)CN(C)C2=O | 9 | 1 | 8 | 0 | -31[16.7 µM]
Cc1ccc(S(=O)(=O)Nc2ccc3c(c2)C(=O)N([C@H](C)CO)C[C@@H](C)[C@@H](CN(C)C(=O)Nc2c(C)noc2C)O3)cc1 | 19 | 0 | -6 | 0 | -2[16.7 µM]
CCOCc1nnc(NS(C)(=O)=O)s1 | . | . | . | . | 268*
CCS(=O)(=O)N1CC2(C1)[C@@H](c1ccccc1)[C@H](CO)N2Cc1ccc(F)cc1 | -10 | 0 | 16* | 0 | .
CO[C@H]1CN(C)C(=O)c2cc(NC(C)=O)ccc2OC[C@@H](C)N(C(=O)C2CC2)C[C@@H]1C | -4 | 1 | 1 | 0 | 10[16.7 µM]
C[C@H](CO)N1C[C@H](C)[C@@H](CN(C)CC2CCCCC2)Oc2ccc(NC(=O)C3CCCCC3)cc2CC1=O | 13 | 1 | 3 | 0 | 4[16.7 µM]
O=C(CCS(=O)(=O)Cc1ccccc1)Nc1nncs1 | 0 | 0 | 19* | 0 | -10
Fc1ccccc1Cn1cc(C(=S)N2CCOCC2)c2ccccc21 | -3 | 0 | -1 | 0 | 247*
CC(C)C(=O)NC(=S)Nc1ccc(S(=O)(=O)NC(C)(C)C)cc1 | . | . | . | . | 47
O=C(O)c1ccccc1C(=O)NNc1ccc(Cl)cc1Cl | -1 | . | -3 | 44* | .
Cc1nn(C)c(Oc2cccc(C(F)(F)F)c2)c1C=O | -5 | . | 1 | 43* | .
C[C@@H]1CN([C@H](C)CO)C(=O)Cc2cc(NC(=O)Cc3cn(C)c4ccccc34)ccc2O[C@@H]1CN(C)Cc1ccc(Cl)c(Cl)c1 | -2 | -5 | -2 | -1 | 20[16.7 µM]
C[C@@H]1CC[C@H](Cc2ccc(-n3cccc3)cc2)N1C(=O)OC(C)(C)C | 3 | 3 | 1 | 0 | -7
CC(C)=CCn1c2ccc(NC(=O)NCc3ccc(F)cc3)cc2c(=O)n1C | 2 | 0 | -4 | 0 | 40
O=C1CSCN1c1ccc(Cl)c(Cl)c1 | 1 | . | 1 | 43* | -1
Cc1ccc(-c2ccc([C@@H]3[C@@H](CO)N4CCCCN(S(=O)(=O)c5cccc(C)c5)C[C@@H]34)cc2)cc1 | 5 | . | 17* | 0 | 4[16.7 µM]
COc1cccc(NC(=O)N2CC3(C2)[C@@H](c2ccccc2)[C@@H](CO)N3C(=O)C2CC2)c1 | 1 | 0 | 1 | . | .
CC1CN(S(=O)(=O)c2ccc(F)cc2)CN1C(=O)N1CCOCC1 (stereo not given) | -1 | . | -6 | 0 | 4
Cc1ccc(-c2ccc(C3[C@@H]4CN(S(=O)(=O)c5cccc(C)c5)C[C@H]3N4)cc2)cc1 (stereo not given in full) | 11 | . | 28* | . | .
O=C(CCn1c2c(c3ccccc31)CCCC2)NNC(=O)c1ccc(Cl)c([N+](=O)[O-])c1 | 3 | . | 27* | 0 | .
COc1ccc(C(=O)N[C@H](C(=O)Nc2nc3ccccc3[nH]2)C(C)C)cc1 | 29 | 0 | -7 | 42 | 117*
COc1cccc(C(=O)CN2CCN(S(=O)(=O)c3cccc([N+](=O)[O-])c3)CC2)c1 | -1 | 2 | 3 | 43* | .
CO[C@H]1CN(C)C(=O)c2ccc(NC(=O)C3CCOCC3)cc2OC[C@H](C)N(Cc2cccnc2)C[C@@H]1C | -28 | 0 | -1 | 0 | .
CN1C(=O)c2cc(NC(=O)NC3CCCC3)ccc2OC[C@H]2O[C@@H](CC(=O)O)CC[C@H]21 | -6 | 0 | 0 | 0 | 138*[16.7 µM]
CC(C)c1ccc2occ(-c3nn[nH]n3)c(=O)c2c1 | -2 | . | 2 | 44* | .
SMILES | S100A4 inh HTS | E-sel inducer | SIRT5 inh | FGF22 binding | miR122 inh
Cc1cc2oc(C(=O)Nc3ccc(S(N)(=O)=O)cc3)c(C)c2cc1Cl | 3 | . | -4 | 43* | -2
COc1cccc(NC(=O)N2CC(=O)N3[C@H](CO)[C@@H](c4ccc(C#CCC5CCCC5)cc4)[C@H]3C2)c1 | -6 | 0 | 22* | 0 | .
O=C(O)c1ccccc1OC(=O)C12CC3CC(CC(C3)C1)C2 | -1 | . | 0 | 43* | .
COc1ccc(C2=NN3C(C2)c2ccccc2OC3c2cccs2)cc1 (stereo not given) | -18 | 7 | 3 | 0 | .
NC(=O)c1cc(-c2ccccc2)sc1NC(=O)CN1CCCCC1 | -8 | . | -1 | 43* | .
CC(C)(C)c1ccc(NC(=O)Nc2ccc(F)cc2)cc1 | -5 | . | 1 | 43* | 7
COc1ccc(Nc2nc(Cl)nc(Nc3ccc(OC)cc3)n2)cc1 | -3 | 0 | -4 | 43* | .
COc1cccc(C(=O)NCC2(c3ccc(OC)c(OC)c3)CCCC2)c1 | -4 | . | . | 0 | -4
COc1ccc(C2(CNC(=O)C(=O)Nc3ccc(C)cc3)CCOCC2)cc1 | 2 | -1 | -5 | 43* | .
COC(=O)C1C2OC(C(Br)C2Br)C1C(=O)OC (stereo not given) | -3 | 0 | . | 44* | .
Cc1nn(-c2ccccc2)c(N)c1C1(O)C(=O)N(C(C)C)c2ccccc21 (stereo not given) | 7 | -2 | -2 | 0 | .
C[C@@H]1CN([C@H](C)CO)C(=O)Cc2cc(NC(=O)Nc3ccc4c(c3)OCO4)ccc2O[C@@H]1CN(C)S(=O)(=O)c1cn(C)cn1 | . | -9 | . | 0 | 11[16.7 µM]
COc1ccc(-n2c(=O)/c(=C\c3cccs3)s/c2=C(/C#N)C(=O)NCCN2CCOCC2)cc1 | 10 | 0 | -1 | 43* | 4
C[C@H]1CN([C@@H](C)CO)C(=O)c2cc(C#CC(C)(C)O)cnc2O[C@H]1CN(C)Cc1ccccn1 | -7 | 0 | -4 | 0 | -1[16.7 µM]
CCCNC(=S)N1CCN(c2nc(C)nc3sc4c(c23)CCCC4)CC1 | -2 | . | -2 | 43* | -2
C[C@@H]1CN([C@H](C)CO)C(=O)CCCn2cc(nn2)CO[C@H]1CN(C)Cc1ccncc1 | . | 0 | . | . | 0[16.7 µM]
C[C@@H]1CN([C@H](C)CO)C(=O)Cc2cc(NC(=O)Cc3cn(C)c4ccccc34)ccc2O[C@@H]1CN(C)Cc1ccccc1 | 22 | 0 | 6 | 1 | -5[16.7 µM]
C[C@H](CO)N1C[C@H](C)[C@H](CN(C)Cc2ccccc2)Oc2cc(C3=CCCC3)ccc2S1(=O)=O | 6 | 1 | 11 | 0 | -8[16.7 µM]
C[C@H]1CN([C@@H](C)CO)C(=O)Cc2cc(NS(=O)(=O)c3ccccc3)ccc2O[C@@H]1CN(C)Cc1ccccc1 | 10 | 0 | 2 | 0 | 5[16.7 µM]
C[C@@H]1CN([C@@H](C)CO)C(=O)c2cccc(NC(=O)c3ccc(-c4nccs4)cc3)c2O[C@@H]1CN(C)C(=O)Nc1ccc2c(c1)OCO2 | 3 | 10 | 11 | 0 | 4[16.7 µM]
